Key:
[1] = iEDDA cycloaddition kinetics with TCO-OH; settings: water : DMSO (4 : 1), 37 °C
Summary of the method: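 Pseudo-first-order runs at 37 °C used varied TCO-OH concentrations at 10- to 50-fold excess over the tetrazine amino acid. Full spectra (700–200 nm) were followed by time-resolved UV-Vis and fitted as single-step kinetics to give kobs. Second-order rate constants came from the slope of kobs against [TCO-OH].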

[2] = tested on: Somatostatin receptor type 2 (SSTR2); settings: statement in words; cited from earlier work

| Compound | iEDDA cycloaddition rate relative to methyl analogue 4b [1] | affinity for Somatostatin receptor type 2 (SSTR2) [2] |
| --- | --- | --- |
| Cl.N[C@@H](CC1=CCC(O)(c2nncnn2)C=C1)C(=O)O (stereo partly drawn) [4a] | 14 times | – |
| Cl.N[C@@H](Cc1ccc(Oc2nnc(-c3ccccc3)nn2)cc1)C(=O)O [4c] | three times faster than 4b | – |
| octreotide | – | high affinity |

Reference: article PMC9096626 (RSC Advances, 2022)
